From PubChem BioAssay
Most compounds without a hit are left out; they make up all but 2.3% or so of the library.
TRPC4 block – TRPC4 (mouse) channel inhibition; Q9QUQ5; HEK293 TRPC4beta/mu-opioid, DAMGO-evoked Fluo4 calcium flux; hits give low values; B-score at 10 µM; actives 0.39% (n = 300,000);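 active = B-score over 3 SD under the library average, no early fluorescence shift, positive overall ratio signal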
Target sequence (Q9QUQ5 whole entry, looked up): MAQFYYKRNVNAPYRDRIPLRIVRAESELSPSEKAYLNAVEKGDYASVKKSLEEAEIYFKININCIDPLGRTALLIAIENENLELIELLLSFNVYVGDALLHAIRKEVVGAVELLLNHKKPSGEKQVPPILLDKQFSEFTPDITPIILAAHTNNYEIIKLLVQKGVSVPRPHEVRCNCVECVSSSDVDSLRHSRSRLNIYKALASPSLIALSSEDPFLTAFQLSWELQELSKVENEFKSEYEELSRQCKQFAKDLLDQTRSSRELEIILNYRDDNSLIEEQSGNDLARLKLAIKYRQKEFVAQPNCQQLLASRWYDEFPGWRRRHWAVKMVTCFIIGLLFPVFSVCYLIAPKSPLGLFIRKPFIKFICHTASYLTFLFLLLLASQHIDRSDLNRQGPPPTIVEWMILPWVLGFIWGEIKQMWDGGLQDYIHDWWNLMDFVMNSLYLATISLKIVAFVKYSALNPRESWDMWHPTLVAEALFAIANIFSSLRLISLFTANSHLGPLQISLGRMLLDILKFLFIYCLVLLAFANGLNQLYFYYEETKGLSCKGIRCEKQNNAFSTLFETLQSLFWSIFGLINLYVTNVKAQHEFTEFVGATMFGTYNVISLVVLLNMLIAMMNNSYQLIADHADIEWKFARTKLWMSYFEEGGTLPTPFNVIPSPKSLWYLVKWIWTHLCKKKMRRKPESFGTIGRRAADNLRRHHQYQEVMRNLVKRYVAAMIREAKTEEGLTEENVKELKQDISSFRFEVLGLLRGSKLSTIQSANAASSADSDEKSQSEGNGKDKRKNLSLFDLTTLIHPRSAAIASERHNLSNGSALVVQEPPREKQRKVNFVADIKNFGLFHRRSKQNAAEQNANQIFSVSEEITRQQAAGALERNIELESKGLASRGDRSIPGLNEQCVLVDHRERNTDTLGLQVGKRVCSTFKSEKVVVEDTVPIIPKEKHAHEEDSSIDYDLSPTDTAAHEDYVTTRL
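test system = HEK293 cells with stable TRPC4beta plus mu-opioid receptor expression | detection = Fluo4 Ca2+ flux fluorescence | read-out = integrated fluorescence ratio relative to baseline, converted to per-well B score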
TRPC6 inhibitor – blocks the mouse TRPC6 cation channel; Q61143; HEK293-TRPC6, membrane potential dye, ACh-evoked depolarization; hits give low values; B-score at 10 µM; actives 1.1% (n = 310,000); AID 2553;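 active = B-score under library mean minus 3 SD, initial fluorescence not abnormally high, positive integrated signal ratio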;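 note: B-score derived from integrated fluorescence ratio over the kinetic read; more negative B-score means stronger inhibition of depolarization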
TRPC4 potent – TRPC4 (mouse) allosteric potentiation; Q9QUQ5; HEK293 TRPC4beta/mu-opioid, DAMGO EC20, Fluo-4 Ca2+ flux; hits give high values; B-score at 10 µM; actives 0.42% (n = 310,000);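 active = B-score of calcium response area above 5 SD of library B-scores, with initial fluorescence ratio within 5 SD of library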
TRPC4 agonist – activators of mouse TRPC4 channel | Q9QUQ5 | HEK293 TRPC4beta/mu-opioid, Fluo4 calcium fluorescence; hits give high values | B-score at 10 µM | actives 0.49% (n = 310,000);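 active = B-score above 5 SD of library B-scores, and initial fluorescence ratio not above library mean plus 5 SD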;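 note: positive B-score marks a calcium rise read as TRPC4 activation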
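Assay system: HEK293 stable line with TRPC4beta plus mu-opioid receptor; schedule: 45 min room-temperature Fluo4 loading, 110 s read; technique: kinetic Fluo4 calcium fluorescence; evaluation: integrated baseline-normalised fluorescence ratio, converted to per-well B score; controls: buffer (low) and maximal DAMGO (high)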
TRPC6 activator – activators of mouse TRPC6 channel; Q61143; B-score at 10 µM; actives 0.13% (n = 310,000); HEK293-TRPC6 membrane potential dye fluorescence; hits give high values;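 active = B-score of the integrated fluorescence ratio above library mean plus 3 SD, and starting fluorescence ratio within library mean plus 5 SD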;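 note: higher score means more depolarization so channel activation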
TRPC4 sel inh 2 – mouse TRPC4 off-target activity of TRPC6 inhibitors, second screen | shares compounds with TRPC6 inhibitor | HEK293 TRPC4/MOR, membrane potential dye fluorescence; channel activated by saturating DAMGO dose | inhibition, % at 10 µM | actives 42% (n = 920);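 active = compounds whose fluorescence signal differed from control wells by over 3 SD, either direction, in both duplicate plates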
TRPC4 spec – tests whether TRPC6 inhibitors also affect mouse TRPC4 | shares compounds with TRPC6 inhibitor | actives 61% (n = 920) | HEK293 TRPC4/mu-opioid, membrane potential fluorescence | activity change, negative = inhibition, % at 10 µM | AID 2777;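 active = rise or fall in signal beyond 3 SD of buffer-only wells in both replicate plates, either sign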;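 note: integrated kinetic ratio of fluorescence range over baseline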
HEK293 MPD ctr 2-1 – second check of TRPC6 inhibitor effects in parental HEK293 cells; shares compounds with TRPC6 inhibitor; signal change vs control, % at 10 µM; actives 31% (n = 920); AID 2779; parental HEK293 membrane potential dye fluorescence; maximal acetylcholine challenge after compound addition;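 active = membrane potential signal moving either way by over 3 SD of the maximum-effect control, in both duplicate plates, meaning non-specific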
HEK293 MPD ctr-1 – parental HEK293 nonspecific activity of TRPC6 inhibitors | shares compounds with TRPC6 inhibitor | parental HEK293 membrane potential dye fluorescence | membrane potential signal change, % at 10 µM | actives 60% (n = 920) | AID 2780;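 active = membrane potential signal shifting up or down by more than 3 SD of buffer-only wells, on both duplicate plates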
HEK293 MPD ctr-2 – checks TRPC6 modulator effects in parental HEK293 cells. membrane potential signal change, % at 10 µM. actives 51% (n = 2,400). membrane potential dye fluorescence. shares compounds with TRPC6 inhibitor. AID 488924;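 active = membrane potential signal moves up or down beyond 5 SD from buffer-only wells, on both duplicate plates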
HEK293 MPD ctr 2-2 – second counter-screen for TRPC6 modulators: effect in parental HEK293 cells; inhibition, % at 10 µM; shares compounds with TRPC6 inhibitor; membrane potential dye fluorescence; after compound, maximal acetylcholine stimulation; actives 14% (n = 2,400);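 active = membrane potential signal drops by more than 5 SD from the mean control signal, in both duplicate plates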
TRPC4 ctr mod – tests whether TRPC6 modulators also affect mouse TRPC4. shares compounds with TRPC6 inhibitor. HEK293 TRPC4/mu-opioid, membrane potential fluorescence. percent change from control (negative = decrease, positive = increase), % at 10 µM. actives 69% (n = 2,400);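 active = membrane potential signal moved up or down beyond 5 SD of buffer control wells, in both duplicate plates, actives on both sides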
TRPC4 ctr inh 2 – second check of whether TRPC6 modulators also affect mouse TRPC4; shares compounds with TRPC6 inhibitor; HEK293 TRPC4/mu-opioid, membrane potential dye fluorescence; stimulated with maximal-effect DAMGO; inhibition, % at 10 µM; actives 55% (n = 2,400); AID 488928;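 active = drop in membrane potential signal beyond 5 SD of the control wells in both duplicate plates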;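 note: TRPC4 counter screen for TRPC6 hits run under conditions tuned for TRPC6 not TRPC4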
TRPC6 inh conf – mouse TRPC6 inhibitor confirmation | shares compounds with TRPC6 inhibitor | actives 43% (n = 3,300) | inhibition, % at 10 µM | AID 488960 | HEK293-TRPC6, membrane potential dye, ACh-evoked depolarization;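 active = fluorescence ratio falls more than 5 SD below the full-stimulation control mean, in both duplicate runs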;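 note: integrated fluorescence ratio of peak minus minimum over baseline after agonist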
TRPC6 act conf – confirmation of mouse TRPC6 activators. shares compounds with TRPC6 inhibitor. HEK293-TRPC6 membrane potential dye fluorescence, FDSS. activation, % at 10 µM. actives 11% (n = 2,800). AID 488961;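 active = ratio signal rise beyond 5 SD above unstimulated control wells' mean, seen in both duplicate runs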
Large screens that a line does not name were inactive (follow-up assays come after a bar, where shown).

O=C(Nc1nc(=S)ss1)c1ccc(Cl)cc1Cl	TRPC6 inhibitor -7.1 | HEK293 MPD ctr-2 inactive | HEK293 MPD ctr 2-2 inactive | TRPC4 ctr mod inactive | TRPC4 ctr inh 2 inactive | TRPC6 inh conf inactive | TRPC6 act conf inactive
Clc1ccccc1N1CCN(Cc2c[nH]c3ccccc23)CC1	none
Cc1ccc2nc3c(cc(C(=O)NCCN4CCOCC4)c(=N)n3CCCN3CCOCC3)c(=O)n2c1	TRPC6 inhibitor -7.5 | TRPC4 sel inh 2 72% | TRPC4 spec inactive | HEK293 MPD ctr 2-1 -174% | HEK293 MPD ctr-1 inactive | TRPC6 inh conf 83%
CC(=O)C(Cc1cccc(F)c1)(Cc1cccc(F)c1)C(C)=O	TRPC6 inhibitor -5.95 | HEK293 MPD ctr-2 113.5% | HEK293 MPD ctr 2-2 inactive | TRPC4 ctr mod 34.0% | TRPC4 ctr inh 2 inactive | TRPC6 inh conf inactive
Oc1ccc(Nc2nc(N3CCCC3)c3ccccc3n2)cc1	TRPC4 block -6, TRPC6 inhibitor -11.2 | TRPC4 sel inh 2 55.5% | TRPC4 spec -19.2% | HEK293 MPD ctr 2-1 32.0% | HEK293 MPD ctr-1 -262.5% | TRPC6 inh conf 70.9% | TRPC6 act conf inactive
C/C(O)=c1/c(=O)nc2cccc3c2=c1c1ccccc1c3=O	none
CCOC(=O)N/N=C(/C)c1ccc(N2C(=O)C3CCCCC3C2=O)cc1 (stereo not drawn)	none
Cc1c(C(=O)N2CCCC2)oc2c1-c1nn(CC(=O)NCCCOC(C)C)cc1CC2	none
C#CC[N+](C)(C)CCCCCCCCCC	none
O=C(C1=C[C@H](c2ccc(C(F)(F)F)cc2)C[C@H](OCCCCO)O1)N1CCN(Cc2ccccc2)CC1	TRPC4 agonist 186
CCOC(=O)N1CCN(C(=O)CN2C(=O)COc3ccc(C(C)(C)C)cc32)CC1	TRPC6 inhibitor -6.3 | HEK293 MPD ctr-2 94% | HEK293 MPD ctr 2-2 inactive | TRPC4 ctr mod 18% | TRPC4 ctr inh 2 inactive | TRPC6 inh conf 54%
Nc1nc(N2CCCCC2)nc2ccccc12	TRPC4 block -8, TRPC6 inhibitor -11 | HEK293 MPD ctr-2 -212% | HEK293 MPD ctr 2-2 inactive | TRPC4 ctr mod -42% | TRPC4 ctr inh 2 92% | TRPC6 inh conf 70% | TRPC6 act conf inactive
C(=N\Nc1ncnc2sc3c(c12)CCC3)/c1ccncc1	none
